The source made the active and inactive calls.
What was measured:
Paracentrotus lividus [1] = experiment: Induction of microtubule destabilization in sea urchin embryo assessed as formation of tuberculate eggs for 8 to 20 mins after fertilization and 45 to 55 mins before first mitotic cycle completion measured 2.5 to 5.5 hrs after fertilization
Procedure, shortened: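 Sea urchin gametes were obtained by intracoelomic 0.5 M KCl injection, and embryos were cultured in filtered seawater at room temperature at up to 2000 embryos/mL. Fertilised eggs were exposed to 2-fold decreasing concentrations from 10 mM DMSO stocks diluted 10-fold in 96% EtOH. Final DMSO was kept ≤0.05% and EtOH ≤1%. Microscopic scoring gave the EC, the threshold causing 100% cleavage alteration, in duplicate.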

Paracentrotus lividus [2] = experiment: Induction of microtubule destabilization activity in sea urchin free-swimming blastulae assessed as embryo spinning measured after 0.25 to 20 hrs; conditions: Blastula
Procedure, shortened: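 Free-swimming blastulae just after hatching (8–10 h post-fertilisation) were cultured in filtered seawater at room temperature. They were treated with 2-fold decreasing concentrations (DMSO stock diluted 10-fold in EtOH; final DMSO ≤0.05%, EtOH ≤1%). Spinning and lack of forward movement were observed by light microscopy after 15 min to 20 h. The value is the effective threshold concentration, from duplicate measurements.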

Paracentrotus lividus [3] = experiment: Induction of microtubule destabilization in sea urchin embryo assessed as cleavage arrest exposed for 8 to 20 mins after fertilization and 45 to 55 mins before first mitotic cycle completion measured 2.5 to 5.5 hrs after fertilization
Procedure, shortened: (§1)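 Gametes were obtained by intracoelomic injection of 0.5 M KCl, and eggs were fertilised in filtered seawater. Embryos were cultured at room temperature with paddle agitation (60 rpm), as a monolayer at up to 2000 embryos/mL. Eggs were exposed 8–20 min post-fertilisation to 2-fold decreasing concentrations (10 mM DMSO stock diluted 10-fold in EtOH). Cleavage was scored microscopically at 2.5–5.5 h. The read-out was the threshold concentration, in duplicate.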

Paracentrotus lividus [4] = experiment: Induction of microtubule destabilization in sea urchin embryo assessed as cleavage alteration exposed 8 to 20 mins after fertilization and 45 to 55 mins before first mitotic cycle completion measured 2.5 to 5.5 hrs after fertilization; procedure, shortened: as §1
[5] = Growth inhibition of human NCI60 cells at 10 uM incubated for 48 hrs by sulforhodamine B assay relative to control; type: functional; conditions: NCI60, 48 h, read-out: GI
Procedure, shortened: (§2)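 NCI Developmental Therapeutics Program panel of sixty human tumour cell lines. Compounds were screened first at a single 10 μM dose (percent growth inhibition), and dose-response curves were run for active ligands. GI50 is the concentration giving 50% growth inhibition, reported as the mean across the 60 lines.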

[6] = Growth inhibition of human NCI60 cells incubated for 48 hrs by sulforhodamine B assay; type: functional; conditions: NCI60, 48 h; procedure, shortened: as §2
Paracentrotus lividus [7] = experiment: Induction of microtubule destabilization in sea urchin embryo assessed as alteration at later stages of development
Paracentrotus lividus [8] = experiment: Induction of microtubule destabilization in sea urchin embryo assessed as developmental retardation at later stages of development

Row | SMILES | Activity (Paracentrotus lividus [1]) | EC (Paracentrotus lividus [2]) | EC (Paracentrotus lividus [3]) | EC (Paracentrotus lividus [4]) | inhibition of growth at 10 µM [5] | GI50 [6] | Activity (Paracentrotus lividus [7]) | Activity (Paracentrotus lividus [8])
1 | Cc1ccc(C(=O)c2sc3nc4c(cc3c2N)CCCC4)cc1 | Active | > 4 µM | 2 µM | 0.02 µM | 16.4% |  |  | 
2 | Cc1ccc(C(=O)c2sc3nc4c(cc3c2N)CCCC4)c(C)c1 | Active | > 5 µM | 0.2 µM | 0.05 µM | 78.9% | 280 nM |  | 
3 | COc1ccccc1-c1ccc2c(N)c(C(=O)c3ccc4c(c3)OCO4)sc2n1 |  | > 4 µM | > 4 µM | > 4 µM | 37.4% | 5130 nM | Active | Active
4 | Nc1c(C(=O)c2ccc(Br)cc2)sc2nc3c(cc12)CCCC3 |  | > 4 µM | > 4 µM | 0.5 µM | 8.1% |  |  | 
5 | Cc1ccc(C(=O)c2sc3nc4c(cc3c2N)CCC4)cc1 |  | > 4 µM | > 4 µM | 0.2 µM |  |  |  | 
6 | Nc1c(C(=O)c2ccc(Cl)cc2)sc2nc3c(cc12)CCCC3 |  | > 4 µM | > 4 µM | 0.5 µM | 7.8% |  |  | 
7 | Nc1c(C(=O)c2ccccc2)sc2nc3c(cc12)CCCC3 |  | 0.5 µM | 0.2 µM | 0.02 µM |  |  |  | 
8 | Nc1c(C(=O)Nc2ccccc2)sc2nc3c(cc12)CCCCC3 |  | 0.2 µM | 0.04 µM | 0.01 µM |  |  |  | 
9 | Cc1ccc2c(N)c(C(=O)c3ccc(Cl)cc3)sc2n1 |  | > 4 µM | > 4 µM | 0.5 µM | 18.4% |  |  | 
10 | CN1CCc2nc3sc(C(=O)c4ccccc4)c(N)c3cc2C1 |  | > 4 µM | > 4 µM | 4 µM | 13.3% |  | Active | Active
11 | COc1ccc(C(=O)c2sc3nc4c(cc3c2N)N2CCC4CC2)cc1OC |  | > 4 µM | > 4 µM | > 4 µM | 11.7% |  | Active | Active
12 | Cc1ccc(C(=O)c2sc3nc(C)ccc3c2N)cc1 | Active | > 10 µM | 4 µM | 1 µM |  |  |  | 
13 | Cc1cccc(NC(=O)c2sc3nc4c(cc3c2N)CCC4)c1C |  | 5 µM | 0.5 µM | 0.05 µM |  |  |  | 
14 | COc1ccc(C(=O)c2sc3nc(-c4ccncc4)ccc3c2N)cc1OC |  | > 4 µM | > 4 µM | 4 µM | 17.1% |  |  | 
15 | Nc1c(C(=O)c2ccc3c(c2)OCO3)sc2nc(-c3ccncc3)ccc12 |  | > 4 µM | > 4 µM | > 4 µM |  |  | Active | Active
16 | Cc1cc(C)c2c(N)c(C(=O)c3ccc(Br)cc3)sc2n1 |  | > 4 µM | > 4 µM | > 4 µM |  |  |  | 
17 | COc1ccc(C(=O)c2sc3nc4c(cc3c2N)N2CCC4CC2)cc1 |  | > 4 µM | > 4 µM | > 4 µM | 11.5% |  | Active | Active
18 | N#Cc1cc2c(N)c(C(=O)c3ccc(F)cc3)sc2nc1N |  | > 4 µM | > 4 µM | 4 µM |  |  |  | 
19 | COc1ccc(C(=O)c2sc3nc4c(c(-c5ccccc5)c3c2N)CCCC4)cc1OC |  | > 4 µM | > 4 µM | > 4 µM |  |  | Active | Active

Row | SMILES | Activity (Paracentrotus lividus [1]) | EC (Paracentrotus lividus [2]) | EC (Paracentrotus lividus [3]) | EC (Paracentrotus lividus [4]) | inhibition of growth at 10 µM [5] | GI50 [6] | Activity (Paracentrotus lividus [7]) | Activity (Paracentrotus lividus [8])
20 | Nc1c(C(=O)c2ccccc2)sc2nc3c(cc12)N1CCC3CC1 |  | > 4 µM | > 4 µM | > 4 µM | 7.3% |  |  | 
21 | COc1ccc(C(=O)c2sc3nc(N)c(C#N)cc3c2N)cc1OC |  | > 4 µM | > 4 µM | 4 µM | 4.6% |  |  | 
22 | Nc1c(C(=O)c2ccc(Br)cc2)sc2ncccc12 |  | > 4 µM | > 4 µM | 1 µM |  |  |  | 
23 | Nc1c(C(=O)c2ccc3c(c2)OCO3)sc2nc3c(cc12)CCCC3 | Active | > 5 µM | 0.5 µM | 0.025 µM |  |  |  | 
24 | Nc1c(C(=O)c2ccc3c(c2)OCO3)sc2nc3c(c(C(F)(F)F)c12)CCCC3 |  | > 4 µM | > 4 µM | > 4 µM |  |  | Active | Active
25 | Cc1cccc(NC(=O)c2sc3nc4c(cc3c2N)CCCC4)c1C |  | 0.5 µM | 0.1 µM | 0.01 µM |  |  |  | 
26 | Nc1c(C(=O)Nc2ccccc2)sc2nc3c(cc12)CCCC3 |  | 0.2 µM | 0.05 µM | 0.01 µM |  |  |  | 
27 | COc1ccc(C(=O)c2sc3nc(C)cc(C)c3c2N)cc1OC |  | > 4 µM | > 4 µM | > 4 µM | 14.2% |  |  | 
28 | Nc1c(C(=O)c2ccc(F)cc2)sc2nc3c(cc12)CCCC3 |  | > 4 µM | > 4 µM | 0.2 µM | 26.7% |  |  | 
29 | Nc1c(C(=O)Nc2cccc(C(F)(F)F)c2)sc2nc3c(cc12)CCCCC3 |  | > 4 µM | > 4 µM | > 4 µM |  |  |  | 
30 | COc1ccc(C(=O)c2sc3nc4c(c(-c5ccncc5)c3c2N)CCCC4)cc1OC |  | > 4 µM | > 4 µM | > 4 µM |  |  | Active | Active
31 | COC(=O)Nc1nc2cc(C(=O)c3cccs3)ccc2[nH]1 [NOCODAZOLE] |  | 0.1 µM | 0.001 µM | 0.005 µM |  | 38.9 nM |  | 
32 | N#Cc1cc2c(N)c(C(=O)c3ccc(Cl)cc3)sc2nc1N |  | > 4 µM | > 4 µM | > 4 µM | 0.5% |  | Active | Active
33 | COc1ccc(C(=O)c2sc3nc(-c4ccccc4OC)ccc3c2N)cc1OC |  |  |  |  | 43.5% | 7940 nM |  | 
34 | Nc1c(C(=O)c2ccc(Br)cc2)sc2nc3c(cc12)CCC3 |  | > 4 µM | > 4 µM | 1 µM | 19.3% |  |  | 
35 | COc1ccc(C(=O)c2cc(OC)c(OC)c(OC)c2)cc1O [PHENSTATIN] |  | 0.5 µM | 0.05 µM | 0.01 µM |  | 60 nM |  | 
36 | Cc1cc(C)c2c(N)c(C(=O)c3ccc4c(c3)OCCO4)sc2n1 |  | > 4 µM | > 4 µM | 1 µM | 2% |  |  | 
37 | COc1ccc(C(=O)c2sc3nc4c(cc3c2N)CCCC4)cc1 |  | > 5 µM | > 4 µM | 0.5 µM |  |  |  | 

Source: ChEMBL document CHEMBL3872268, “3-Amino-thieno[2,3-b]pyridines as microtubule-destabilising agents: Molecular modelling and biological evaluation in the sea urchin embryo and human cancer cells” (Bioorg Med Chem, 2017)
